Assay results from ChEMBL document CHEMBL1165950, “Design and synthesis of new potent anticancer pyrazoles with high FLT3 kinase inhibitory selectivity” (Bioorg Med Chem, 2010).

Columns and labels:
Format in all cases: functional
LOX IMVI = assay: Cytotoxicity against human LOXIMVI cells assessed as cell growth at 100 nM after 48 hrs by sulforhodamine B assay; conditions: read-out: Activity
SK-MEL-5 [1] = assay: Cytotoxicity against human SK-MEL-5 cells assessed as cell growth at 100 nM after 48 hrs by sulforhodamine B assay; conditions: SK-MEL-5, 48 h, read-out: Activity
UACC-62 [2] = assay: Cytotoxicity against human UACC62 cells assessed as cell growth at 100 nM after 48 hrs by sulforhodamine B assay; conditions: UACC-62, 48 h, read-out: Activity
T47D [3] = assay: Cytotoxicity against human T47D cells assessed as cell growth at 100 nM after 48 hrs by sulforhodamine B assay; conditions: read-out: Activity
SK-MEL-5 [4] = assay: Cytotoxicity against human SK-MEL-5 cells assessed as cell growth at 10 uM; conditions: read-out: Activity
Method in brief: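 NCI-60 screen: cells grown in RPMI 1640 with 5% FBS and 2 mM L-glutamine, plated at 5000–40,000 cells/well according to doubling time, and preincubated 24 h at 37 °C, 5% CO2. The single 10 µM dose (DMSO stock) was added, then incubated 48 h. Cells were TCA-fixed and stained with 0.4% SRB, read at 515 nm, and growth % calculated against time-zero and control plates.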

ACHN [5] = assay: Cytotoxicity against human ACHN cells assessed as cell growth at 10 uM; conditions: read-out: Activity
Method in brief: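 Single-dose NCI-60 screen at 10 µM. Cells were grown in RPMI 1640 with 5% FBS and 2 mM L-glutamine, then treated for 48 h at 37 °C. Protein was measured by SRB staining with absorbance at 515 nm. Percentage growth was recorded, and inhibition percentage was calculated as 100 minus growth percentage.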

MOLT-4 = assay: Cytotoxicity against human MOLT4 cells assessed as cell growth at 0.001 uM after 48 hrs by sulforhodamine B assay; conditions: MOLT-4, 48 h, read-out: Activity
M14 [6] = assay: Cytotoxicity against human M14 cells assessed as cell growth at 1 uM after 48 hrs by sulforhodamine B assay; conditions: M14, 48 h, read-out: Activity
HOP-62 [7] = assay: Cytotoxicity against human HOP62 cells assessed as cell growth at 0.01 uM after 48 hrs by sulforhodamine B assay; conditions: HOP-62, 48 h, read-out: Activity
HCT-116 = assay: Cytotoxicity against human HCT116 cells assessed as cell growth at 0.01 uM after 48 hrs by sulforhodamine B assay; conditions: HCT-116, 48 h, read-out: Activity
SF-539 = assay: Cytotoxicity against human SF539 cells assessed as cell growth at 0.01 uM after 48 hrs by sulforhodamine B assay; conditions: SF-539, 48 h, read-out: Activity
Malme-3M = assay: Cytotoxicity against human MALME-3M cells assessed as cell growth at 0.01 uM after 48 hrs by sulforhodamine B assay; conditions: read-out: Activity
UACC-62 [8] = assay: Cytotoxicity against human UACC62 cells assessed as cell growth at 0.01 uM after 48 hrs by sulforhodamine B assay; conditions: UACC-62, 48 h, read-out: Activity
RXF 393 = assay: Cytotoxicity against human RXF393 cells assessed as cell growth at 0.01 uM after 48 hrs by sulforhodamine B assay; conditions: RXF 393, 48 h, read-out: Activity
SNB-19 = assay: Cytotoxicity against human SNB19 cells assessed as cell growth at 0.001 uM after 48 hrs by sulforhodamine B assay; conditions: SNB-19, 48 h, read-out: Activity
SNB-75 = assay: Cytotoxicity against human SNB75 cells assessed as cell growth at 0.001 uM after 48 hrs by sulforhodamine B assay; conditions: SNB-75, 48 h, read-out: Activity
U-251 = assay: Cytotoxicity against human U251 cells assessed as cell growth at 0.001 uM after 48 hrs by sulforhodamine B assay; conditions: U-251, 48 h, read-out: Activity
M14 [9] = assay: Cytotoxicity against human M14 cells assessed as cell growth at 0.001 uM after 48 hrs by sulforhodamine B assay; conditions: M14, 48 h, read-out: Activity
HOP-62 [10] = assay: Cytotoxicity against human HOP62 cells assessed as cell growth at 100 nM after 48 hrs by sulforhodamine B assay; conditions: HOP-62, 48 h, read-out: Activity
HOP-92 = assay: Cytotoxicity against human HOP92 cells assessed as cell growth at 100 nM after 48 hrs by sulforhodamine B assay; conditions: HOP-92, 48 h, read-out: Activity
ACHN [11] = assay: Growth inhibition of human ACHN cells after 48 hrs by sulforhodamine B assay
Method in brief: (§1)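 NCI five-dose SRB assay in RPMI 1640 with 5% FBS and 2 mM L-glutamine. Cells were preincubated 24 h, then exposed 48 h at 37 °C to five concentrations (10-fold or half-log serial dilutions from DMSO stocks). TCA fixation, SRB staining, and absorbance at 515 nm followed. IC50 was taken where [(Ti−Tz)/(C−Tz)]×100 = 50, with Tz as time-zero cell density.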

[12] = Growth inhibition of human Hs 578T cells after 48 hrs by sulforhodamine B assay; conditions: for CC50: read-out: LC50 (the source's name)
Method in brief: (§2)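 NCI 60-cell screen, five-dose mode. Cells grown in RPMI 1640 with 5% FBS and 2 mM L-glutamine and plated at 5000-40,000 cells/well according to doubling time. After 24 h preincubation, a Tz plate was TCA-fixed. Five concentrations (10-fold or 1/2 log dilutions) were applied for 48 h at 37 °C. SRB staining read at 515 nm. IC50 taken from [(Ti-Tz)/(C-Tz)]×100 = 50.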

BT-549 = assay: Growth inhibition of human BT549 cells after 48 hrs by sulforhodamine B assay; conditions: BT-549, 48 h; for CC50: read-out: LC50 (the source's name); method in brief: as §1
T47D [13] = assay: Growth inhibition of human T47D cells after 48 hrs by sulforhodamine B assay; method in brief: as §2
TK-10 = assay: Cytotoxicity against human TK10 cells assessed as cell growth at 1 uM after 48 hrs by sulforhodamine B assay; conditions: TK-10, 48 h, read-out: Activity
CCRF-CEM = assay: Cytotoxicity against human CCRF-CEM cells assessed as cell growth at 10 uM after 48 hrs by sulforhodamine B assay; conditions: read-out: Activity
Method in brief: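 NCI-60 five-dose screen. Cells were grown in RPMI 1640 with 5% FBS and 2 mM L-glutamine, plated at 5000–40,000 cells/well and preincubated for 24 h. Time-zero plates were TCA-fixed. DMSO-solubilized drug was added at five concentrations (10-fold or ½-log serial dilutions) for 48 h at 37 °C, 5% CO2. Cells were TCA-fixed, stained with 0.4% SRB and read at 515 nm. Percent growth used time-zero, control and test absorbances.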

HCT-15 = assay: Cytotoxicity against human HCT15 cells assessed as cell growth at 10 uM after 48 hrs by sulforhodamine B assay; conditions: HCT-15, 48 h, read-out: Activity
M14 [14] = assay: Cytotoxicity against human M14 cells assessed as cell growth at 10 uM after 48 hrs by sulforhodamine B assay; conditions: M14, 48 h, read-out: Activity
SK-MEL-2 = assay: Cytotoxicity against human SK-MEL-2 cells assessed as cell growth at 10 uM after 48 hrs by sulforhodamine B assay; conditions: SK-MEL-2, 48 h, read-out: Activity

## COc1cc(C)cc(-c2nn(CC#N)cc2-c2ccc(-c3cccc(C(C)=O)c3)nc2)c1
LOX IMVI
  growth at 0.1 µM: 82%
SK-MEL-5 [1]
  growth at 0.1 µM: 65%
UACC-62 [2]
  growth at 0.1 µM: 71%
T47D [3]
  growth at 0.1 µM: 81%
SK-MEL-5 [4]
  growth at 10 µM: 4.86%
ACHN [5]
  growth at 10 µM: 35.4%
MOLT-4
  growth at 0.001 µM: 97%
M14 [6]
  growth at 1 µM: -53%
HOP-62 [7]
  growth at 0.01 µM: 83%
HCT-116
  growth at 0.01 µM: 93%
SF-539
  growth at 0.01 µM: 89%
Malme-3M
  growth at 0.01 µM: 85%
UACC-62 [8]
  growth at 0.01 µM: 90%
RXF 393
  growth at 0.01 µM: 89%
SNB-19
  growth at 0.001 µM: 101%
SNB-75
  growth at 0.001 µM: 82%
U-251
  growth at 0.001 µM: 98%
M14 [9]
  growth at 0.001 µM: 94%
HOP-62 [10]
  growth at 0.1 µM: 82%
HOP-92
  growth at 0.1 µM: 89%
ACHN [11]
  GI50: 4.19 µM
  LC50 (concentration giving 50% net cell kill): > 100 µM
  TGI: > 100 µM
[12]
  GI50: 1.28 µM
  TGI: 3.87 µM
  CC50: 31.2 µM
BT-549
  GI50: 2.73 µM
  TGI: 15.1 µM
  CC50: > 100 µM
T47D [13]
  GI50: 2.23 µM
  LC50: > 100 µM
  TGI: 8.23 µM
TK-10
  growth at 1 µM: 2%
CCRF-CEM
  growth at 10 µM: 12%
HCT-15
  growth at 10 µM: 3%
M14 [14]
  growth at 10 µM: -43%
SK-MEL-2
  growth at 10 µM: -14%

## COc1cc(C)cc(-c2c(-c3ccnc(-c4ccc(C(C)=O)cc4)c3)cnn2CC#N)c1
LOX IMVI
  growth at 0.1 µM: 85%
SK-MEL-5 [1]
  growth at 0.1 µM: 85%
UACC-62 [2]
  growth at 0.1 µM: 89%
T47D [3]
  growth at 0.1 µM: 87%
SK-MEL-5 [4]
  growth at 10 µM: 49.2%
ACHN [5]
  growth at 10 µM: 70%
MOLT-4
  growth at 0.001 µM: 102%
M14 [6]
  growth at 1 µM: -19%
HOP-62 [7]
  growth at 0.01 µM: 81%
HCT-116
  growth at 0.01 µM: 91%
SF-539
  growth at 0.01 µM: 98%
Malme-3M
  growth at 0.01 µM: 93%
UACC-62 [8]
  growth at 0.01 µM: 88%
RXF 393
  growth at 0.01 µM: 101%
SNB-19
  growth at 0.001 µM: 102%
SNB-75
  growth at 0.001 µM: 80%
U-251
  growth at 0.001 µM: 104%
M14 [9]
  growth at 0.001 µM: 95%
HOP-62 [10]
  growth at 0.1 µM: 84%
HOP-92
  growth at 0.1 µM: 61%
ACHN [11]
  GI50: 3.76 µM
  LC50 (concentration giving 50% net cell kill): > 100 µM
  TGI: > 100 µM
[12]
  GI50: 1.68 µM
  TGI: 5.68 µM
  CC50: > 100 µM
BT-549
  GI50: 3.12 µM
  TGI: > 100 µM
  CC50: > 100 µM
T47D [13]
  GI50: 2.42 µM
  LC50: > 100 µM
  TGI: 8.02 µM
TK-10
  growth at 1 µM: 43%
CCRF-CEM
  growth at 10 µM: 14%
HCT-15
  growth at 10 µM: 12%
M14 [14]
  growth at 10 µM: 2%
SK-MEL-2
  growth at 10 µM: 20%

## COc1cc(C)cc(-c2c(-c3ccnc(-c4ccc(N(C)C)cc4)c3)cnn2CC#N)c1
LOX IMVI
  growth at 0.1 µM: 19%
SK-MEL-5 [1]
  growth at 0.1 µM: -21%
UACC-62 [2]
  growth at 0.1 µM: 37%
T47D [3]
  growth at 0.1 µM: 44%
SK-MEL-5 [4]
  growth at 10 µM: -18.4%
ACHN [5]
  growth at 10 µM: 22.1%
MOLT-4
  growth at 0.001 µM: 96%
M14 [6]
  growth at 1 µM: -9%
HOP-62 [7]
  growth at 0.01 µM: 62%
HCT-116
  growth at 0.01 µM: 44%
SF-539
  growth at 0.01 µM: 79%
Malme-3M
  growth at 0.01 µM: 34%
UACC-62 [8]
  growth at 0.01 µM: 38%
RXF 393
  growth at 0.01 µM: 84%
SNB-19
  growth at 0.001 µM: 90%
SNB-75
  growth at 0.001 µM: 88%
U-251
  growth at 0.001 µM: 95%
M14 [9]
  growth at 0.001 µM: 95%
HOP-62 [10]
  growth at 0.1 µM: 33%
HOP-92
  growth at 0.1 µM: -3%
ACHN [11]
  GI50: 0.068 µM
  LC50 (concentration giving 50% net cell kill): > 100 µM
  TGI: > 100 µM
[12]
  GI50: 0.166 µM
  TGI: > 100 µM
  CC50: > 100 µM
BT-549
  GI50: 0.0751 µM
  TGI: 0.514 µM
  CC50: > 100 µM
T47D [13]
  GI50: 0.056 µM
  LC50: > 100 µM
  TGI: > 100 µM
TK-10
  growth at 1 µM: 31%
CCRF-CEM
  growth at 10 µM: 8%
HCT-15
  growth at 10 µM: 9%
M14 [14]
  growth at 10 µM: -7%
SK-MEL-2
  growth at 10 µM: 10%
